Assay results reported in ChEMBL document CHEMBL3797085, “Structure-Based Design and Synthesis of Novel Inhibitors Targeting HDAC8 from Schistosoma mansoni for the Treatment of Schistosomiasis” (J Med Chem, 2016).
Calls of active or inactive are those of the source. The calls are words filed in the database; no cut-off is given here.

Key:
Histone deacetylase 1 [1] = target: T1, Histone deacetylase 1 (Homo sapiens, UniProt Q13547); assay: Inhibition of recombinant human HDAC1 using Cbz-(Ac)Lys-AMC as substrate preincubated for 90 mins followed by trypsin addition measured after 20 mins by fluorescence assay; conditions: read-out: IC50
T1 sequence (Q13547 whole entry): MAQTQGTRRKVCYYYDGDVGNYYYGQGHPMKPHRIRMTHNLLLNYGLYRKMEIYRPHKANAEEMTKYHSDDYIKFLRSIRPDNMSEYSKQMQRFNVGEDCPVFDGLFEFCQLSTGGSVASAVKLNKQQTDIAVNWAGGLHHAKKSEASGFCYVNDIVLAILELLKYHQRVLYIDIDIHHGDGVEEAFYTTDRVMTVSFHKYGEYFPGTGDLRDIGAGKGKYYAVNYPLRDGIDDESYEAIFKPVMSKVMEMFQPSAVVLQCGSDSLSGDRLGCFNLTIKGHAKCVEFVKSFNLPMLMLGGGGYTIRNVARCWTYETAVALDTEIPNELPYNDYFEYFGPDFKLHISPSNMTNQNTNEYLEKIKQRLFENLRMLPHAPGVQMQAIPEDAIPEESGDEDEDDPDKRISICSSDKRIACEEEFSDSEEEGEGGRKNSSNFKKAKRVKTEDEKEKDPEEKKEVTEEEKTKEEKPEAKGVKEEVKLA

Histone deacetylase 8 [2] = target: T2, Histone deacetylase 8 (Schistosoma mansoni, UniProt A5H660); assay: Inhibition of recombinant Schistosoma mansoni HDAC8 expressed in Escherichia coli using Fluor de Lys as substrate preincubated for 90 mins followed by BML-KI176 addition measured after 45 mins by fluorescence assay; conditions: read-out: IC50
T2 sequence (A5H660 whole entry): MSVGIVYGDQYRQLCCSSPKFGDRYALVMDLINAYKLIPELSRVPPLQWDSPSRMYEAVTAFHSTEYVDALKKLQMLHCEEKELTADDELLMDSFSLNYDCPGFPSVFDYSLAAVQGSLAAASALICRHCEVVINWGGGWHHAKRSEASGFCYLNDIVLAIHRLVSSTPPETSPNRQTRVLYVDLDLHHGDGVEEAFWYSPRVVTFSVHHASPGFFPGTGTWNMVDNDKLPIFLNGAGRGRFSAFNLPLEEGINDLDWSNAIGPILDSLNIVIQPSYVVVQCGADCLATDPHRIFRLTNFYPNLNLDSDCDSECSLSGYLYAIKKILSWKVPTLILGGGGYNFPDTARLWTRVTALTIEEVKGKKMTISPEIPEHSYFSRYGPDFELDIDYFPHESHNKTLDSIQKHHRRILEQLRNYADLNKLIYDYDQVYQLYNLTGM
Method in brief: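 smHDAC8 produced in E. coli. Fluor de Lys kit: compound, Fluor de Lys-HDAC8 substrate (50 µM) and enzyme incubated 90 min at 37°C, then Developer II for 45 min at 30°C. Reaction stopped with trichostatin A (2 µM). Fluorescence read at ex 390/em 460 nm. IC50 given as mean ± S.E.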

Schistosoma mansoni [3] = assay: Antiparasitic activity against schistosomula stage of Schistosoma mansoni assessed as parasite viability after 48 hrs by Alamar Blue assay; type: functional, organism-based
Method in brief: (§1)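 Mechanically transformed S. mansoni schistosomula, 100 per well, in Medium 199 with 10% FCS, penicillin, streptomycin and rifampicin, held 3 h at 37°C/5% CO2 before use. […] Resazurin added at 48 h; fluorescence (ex 530/em 590 nm) read 24 h later, corrected for drug-medium background. Ethanol-killed larvae as dead control. Triplicate wells, two biological replicates.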

[4] = target: T3, Protein deacetylase HDAC6 (Homo sapiens, UniProt Q9UBN7); assay: Inhibition of recombinant human HDAC6 using Cbz-(Ac)Lys-AMC as substrate preincubated for 90 mins followed by trypsin addition measured after 20 mins by fluorescence assay; conditions: read-out: IC50
T3 sequence (Q9UBN7 whole entry): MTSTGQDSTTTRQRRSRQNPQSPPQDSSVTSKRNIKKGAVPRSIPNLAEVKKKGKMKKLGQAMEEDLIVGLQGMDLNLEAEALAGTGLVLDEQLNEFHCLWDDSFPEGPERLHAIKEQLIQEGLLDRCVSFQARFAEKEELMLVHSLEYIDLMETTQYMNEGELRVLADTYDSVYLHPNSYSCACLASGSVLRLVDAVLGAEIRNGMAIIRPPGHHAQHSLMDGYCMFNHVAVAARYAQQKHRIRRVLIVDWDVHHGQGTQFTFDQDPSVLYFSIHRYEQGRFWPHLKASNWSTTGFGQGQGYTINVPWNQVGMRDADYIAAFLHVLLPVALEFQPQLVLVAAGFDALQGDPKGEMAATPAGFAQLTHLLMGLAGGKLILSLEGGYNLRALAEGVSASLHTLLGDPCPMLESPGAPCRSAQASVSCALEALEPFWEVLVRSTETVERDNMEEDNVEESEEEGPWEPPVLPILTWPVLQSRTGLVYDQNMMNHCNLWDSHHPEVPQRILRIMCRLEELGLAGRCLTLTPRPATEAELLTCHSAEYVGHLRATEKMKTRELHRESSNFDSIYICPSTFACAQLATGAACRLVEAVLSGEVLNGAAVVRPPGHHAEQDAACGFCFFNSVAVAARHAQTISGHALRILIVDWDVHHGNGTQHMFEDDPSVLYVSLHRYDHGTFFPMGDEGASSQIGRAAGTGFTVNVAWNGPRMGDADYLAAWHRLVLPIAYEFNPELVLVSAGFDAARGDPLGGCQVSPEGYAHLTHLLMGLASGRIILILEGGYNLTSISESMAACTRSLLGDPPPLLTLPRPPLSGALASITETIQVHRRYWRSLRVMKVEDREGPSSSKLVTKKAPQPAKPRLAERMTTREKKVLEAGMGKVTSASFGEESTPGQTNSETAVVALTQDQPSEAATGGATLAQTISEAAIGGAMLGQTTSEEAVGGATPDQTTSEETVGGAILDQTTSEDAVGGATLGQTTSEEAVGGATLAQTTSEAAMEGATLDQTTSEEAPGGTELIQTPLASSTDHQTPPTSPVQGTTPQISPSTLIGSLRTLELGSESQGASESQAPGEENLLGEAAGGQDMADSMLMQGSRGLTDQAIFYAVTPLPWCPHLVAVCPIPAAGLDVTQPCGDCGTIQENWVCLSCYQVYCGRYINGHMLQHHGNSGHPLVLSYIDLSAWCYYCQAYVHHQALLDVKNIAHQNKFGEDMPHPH

[5] = Cytotoxicity against HEK293 cells assessed as cell viability at 50 uM after 24 hrs by Alamar Blue assay relative to control; type: cell-based; conditions: human, read-out: Activity
Method in brief: (§2)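 AlamarBlue added after 24 h, incubated a further 21 h; resorufin fluorescence ex 560/em 590 nm. Triplicates; viability relative to untreated cells; daunorubicin positive control.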

Histone deacetylase 8 [6] = target: T4, Histone deacetylase 8 (Homo sapiens, UniProt Q9BY41); assay: Inhibition of recombinant human HDAC8 using Fluor de Lys as substrate preincubated for 90 mins followed by BML-KI176 addition measured after 45 mins by fluorescence assay; conditions: read-out: IC50
T4 sequence (Q9BY41 whole entry): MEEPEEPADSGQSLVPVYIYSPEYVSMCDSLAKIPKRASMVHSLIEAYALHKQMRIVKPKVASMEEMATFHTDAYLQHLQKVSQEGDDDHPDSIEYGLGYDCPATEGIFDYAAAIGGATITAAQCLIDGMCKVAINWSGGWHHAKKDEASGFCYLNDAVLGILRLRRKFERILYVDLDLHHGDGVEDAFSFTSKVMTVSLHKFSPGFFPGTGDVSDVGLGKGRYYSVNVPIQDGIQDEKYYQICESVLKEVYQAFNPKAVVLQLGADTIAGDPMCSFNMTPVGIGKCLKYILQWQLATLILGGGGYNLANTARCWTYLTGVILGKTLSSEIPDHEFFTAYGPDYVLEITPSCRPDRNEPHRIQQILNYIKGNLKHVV

Schistosoma mansoni [7] = assay: Antiparasitic activity against schistosomula stage of Schistosoma mansoni assessed as parasite viability at 10 uM after 48 hrs by Alamar Blue assay relative to control; type: functional; method in brief: as §1
Schistosoma mansoni [8] = assay: Antiparasitic activity against schistosomula stage of Schistosoma mansoni assessed as parasite viability at 20 uM after 48 hrs by Alamar Blue assay relative to control; type: functional; method in brief: as §1
Schistosoma mansoni [9] = assay: Antiparasitic activity against adult Schistosoma mansoni assessed as reduction in egg lying at 20 uM after 5 days by microscopy relative to control; type: functional; design: scale not given: the % may be the effect or the level left
Method in brief: (§3)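 Adult worm pairs perfused from infected hamsters; ten pairs per well in 2 mL M199 (pH 7.4, 10 mM HEPES, supplemented as for schistosomula), 37°C, 5% CO2. Cultured 5 days before adding inhibitors in DMSO; medium and inhibitor refreshed daily. Eggs in recovered, centrifuged medium counted by microscopy. Two biological replicates in triplicate.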

Schistosoma mansoni [10] = assay: Antiparasitic activity against adult Schistosoma mansoni assessed as reduction in egg lying at 10 uM after 5 days by microscopy relative to control; type: functional, organism-based; method in brief: as §3
Schistosoma mansoni [11] = assay: Antiparasitic activity against schistosomula stage of Schistosoma mansoni assessed as parasite viability at 10 uM measured within 2 days by microscopy; type: functional, organism-based
Method in brief: (§4)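 Microscopy viability: 2,000 schistosomula per well in M199 (10 mM HEPES, pH 7.4, supplemented), 37°C, 5% CO2; inhibitor at 10 or 20 µM in DMSO, medium refreshed daily, up to 5 days. Dead larvae scored by granular appearance, tegumental defects and lack of motility; ≥300 larvae per time point; % viable larvae. Three biological replicates in duplicate.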

Schistosoma mansoni [12] = assay: Antiparasitic activity against schistosomula stage of Schistosoma mansoni assessed as parasite viability at 20 uM after 1 to 2 days by microscopy; type: functional, organism-based; method in brief: as §4
Schistosoma mansoni [13] = assay: Antiparasitic activity against schistosomula stage of Schistosoma mansoni assessed as parasite viability at 10 to 20 uM after 5 days by microscopy relative to control; type: functional, organism-based; method in brief: as §4
HEK293 = assay: Cytotoxicity against HEK293 cells assessed as cell viability after 24 hrs by Alamar Blue assay; type: cell-based; conditions: Homo sapiens, HEK293, 24 h; method in brief: as §2
Schistosoma mansoni [14] = assay: Antiparasitic activity against adult Schistosoma mansoni assessed as separation of male and female worm pairs at 20 uM after 5 days by microscopy relative to control; type: functional
Method in brief: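 Hamster-perfused worm pairs, ten per well in 2 mL buffered supplemented M199 (10 mM HEPES, pH 7.4), 37°C, 5% CO2, pre-cultured 5 days, then inhibitor in DMSO at 10 or 20 µM; medium and compound renewed daily. Pairs still coupled counted daily by microscopy for up to 5 days. Two biological replicates in triplicate.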

Histone deacetylase 1 [15] = target: T1, Histone deacetylase 1; assay: Inhibition of recombinant human HDAC1 using Cbz-(Ac)Lys-AMC as substrate at 10 uM preincubated for 90 mins followed by trypsin addition measured after 20 mins by fluorescence assay relative to control

## CCOc1ccc(C(=O)NO)cc1NC(=O)c1ccc(-c2ccccc2)cc1
Histone deacetylase 1 [1]
  IC50: 2080 nM
Histone deacetylase 8 [2]
  IC50: 92 nM
Schistosoma mansoni [3]
  Activity: Dose-dependent effect
[4]
  IC50: 600 nM
[5]
  viability at 24 h, 50 µM: 80.3%
Histone deacetylase 8 [6]
  IC50: 149 nM
Schistosoma mansoni [7]
  Activity: 77.9%
Schistosoma mansoni [8]
  Activity: 35.8%

## COc1ccc(C(=O)NO)cc1NC(=O)c1ccc(-c2ccccc2)cc1
Schistosoma mansoni [9]
  Activity: 80%
Schistosoma mansoni [10]
  Activity: Active
Schistosoma mansoni [3]
  Activity: Dose-dependent effect
  EC50: 16100 nM
[5]
  viability at 24 h, 50 µM: 12.3%
Schistosoma mansoni [7]
  Activity: 64.8%
Schistosoma mansoni [11]
  Activity: Active
Schistosoma mansoni [8]
  Activity: 33.4%
Schistosoma mansoni [12]
  Activity: Active
Schistosoma mansoni [13]
  Activity: inactive
HEK293
  IC50: 199000 nM
Schistosoma mansoni [14]
  Activity: 90%

## O=C(NO)c1ccc(Cl)c(NC(=O)c2ccc(Cl)cc2)c1
Histone deacetylase 1 [1]
  IC50: 3800 nM
Histone deacetylase 8 [2]
  IC50: 235 nM
[4]
  IC50: 90 nM
[5]
  viability at 24 h, 50 µM: 81.6%
Histone deacetylase 8 [6]
  IC50: 292 nM
Schistosoma mansoni [7]
  Activity: 71.8%
Schistosoma mansoni [8]
  Activity: 49.3%

## COc1ccc(C(=O)NO)cc1NC(=O)c1ccccc1
Histone deacetylase 1 [1]
  IC50: 2300 nM
Histone deacetylase 8 [2]
  IC50: 190 nM
[4]
  IC50: 2500 nM
[5]
  viability at 24 h, 50 µM: 67.3%
Histone deacetylase 8 [6]
  IC50: 88.3 nM
Schistosoma mansoni [7]
  Activity: 77.4%
Schistosoma mansoni [8]
  Activity: 74.8%

## COc1ccc(C(=O)Nc2cc(C(=O)NO)ccc2OC)cc1
Histone deacetylase 1 [1]
  IC50: 2600 nM
Histone deacetylase 8 [2]
  IC50: 106 nM
[4]
  IC50: 400 nM
[5]
  viability at 24 h, 50 µM: 61.9%
Histone deacetylase 8 [6]
  IC50: 77.1 nM
Schistosoma mansoni [7]
  Activity: 74.6%
Schistosoma mansoni [8]
  Activity: 64.6%

## O=C(NO)c1cccc(NCc2ccccc2)c1
Histone deacetylase 8 [2]
  IC50: 1080 nM
Histone deacetylase 8 [6]
  IC50: 143 nM
Histone deacetylase 1 [15]
  inhibition: 41.4%

## O=C(NO)c1ccc(Cl)c(NC(=O)c2cccc(OCc3ccccc3)c2)c1
Histone deacetylase 1 [1]
  IC50: 9400 nM
Histone deacetylase 8 [2]
  IC50: 378 nM
[4]
  IC50: 1500 nM
[5]
  viability at 24 h, 50 µM: 74.4%
Histone deacetylase 8 [6]
  IC50: 214 nM
Schistosoma mansoni [7]
  Activity: 73.8%
Schistosoma mansoni [8]
  Activity: 68.6%

## O=C(NO)c1cccc(N(Cc2ccccc2)Cc2ccccc2)c1
Histone deacetylase 1 [1]
  IC50: 42300 nM
Histone deacetylase 8 [2]
  IC50: 9290 nM
[4]
  IC50: 8600 nM
[5]
  viability at 24 h, 50 µM: 7.7%
Histone deacetylase 8 [6]
  IC50: 2190 nM
Schistosoma mansoni [7]
  Activity: 77.9%
Schistosoma mansoni [8]
  Activity: 74.6%

## COc1ccc(C(=O)NO)cc1NC(=O)c1ccccc1Cl
Histone deacetylase 1 [1]
  IC50: 9600 nM
Histone deacetylase 8 [2]
  IC50: 699 nM
[4]
  IC50: 3100 nM
[5]
  viability at 24 h, 50 µM: 96.9%
Histone deacetylase 8 [6]
  IC50: 211 nM
Schistosoma mansoni [7]
  Activity: 89.5%
Schistosoma mansoni [8]
  Activity: 66.5%

## COc1ccc(C(=O)NO)cc1NC(=O)c1ccc(Cl)cc1Cl
Histone deacetylase 1 [1]
  IC50: 13000 nM
Histone deacetylase 8 [2]
  IC50: 122 nM
[4]
  IC50: 2300 nM
[5]
  viability at 24 h, 50 µM: 95.1%
Histone deacetylase 8 [6]
  IC50: 548 nM
Schistosoma mansoni [7]
  Activity: 77.8%
Schistosoma mansoni [8]
  Activity: 50.7%

## CN(C)c1cccc(C(=O)NO)c1
Histone deacetylase 8 [2]
  IC50: 1580 nM
[5]
  viability at 24 h, 50 µM: 92.7%
Histone deacetylase 8 [6]
  IC50: 70.2 nM
Schistosoma mansoni [7]
  Activity: 92.6%
Histone deacetylase 1 [15]
  inhibition: 37.4%

## Cc1ccc(C(=O)NO)cc1NC1CCCCC1
Histone deacetylase 8 [2]
  IC50: 600 nM
[5]
  viability at 24 h, 50 µM: 70.2%
Histone deacetylase 8 [6]
  IC50: 104 nM
Schistosoma mansoni [7]
  Activity: 84.3%
Histone deacetylase 1 [15]
  inhibition: 49.5%
